Reference: paper PMC6850403 (Clinical Pharmacology in Drug Development, 2019)
Read-outs that look alike come from different tables or passages of the source.

Columns and labels:
[1] = format: in vivo, human; conditions: for clearance: CL; for half-life: t½
Method in brief: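 Open-label, randomized 2-period, 2-sequence crossover in 12 healthy volunteers, fasted ≥10 h. Single 100 mg oral tablet with water to 240 mL, or 50 mg IV (1 mg/mL over 1.25 h). Plasma sampled 0–96 h and assayed by HPLC-MS/MS (LLOQ 3 ng/mL). Noncompartmental analysis used: CL/F = dose/AUC0‐∞. Log dose-normalized AUCs fitted by linear mixed-effect model; ratios exponentiated with 90% CI.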

[2] = Safety and tolerability evaluation in the absolute bioavailability study; format: in vivo, human
Method in brief: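 Healthy subjects in a randomized crossover each received a single 100 mg oral tablet and a single 50 mg IV infusion over 1.25 h, fasted. Recorded as AEs: adverse drug reactions, illnesses with onset during study, exacerbation of previous illness, clinically significant physical-examination changes and abnormal objective test findings. Vital signs, ECG and laboratory parameters were monitored.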

Human mass balance = format: in vivo; conditions: urine, po, 100 mg
[3] = Hepatic extraction estimate, well-stirred model; design: species or system human; conditions: hepatic blood flow of 87 L/h
[4] = once daily (QD), patients with advanced myeloid malignancies; cited from earlier work
[5] = cited from earlier work
[6] = test system: cytochrome P450 (CYP) 3A4/5; conditions: preclinical studies; cited from earlier work
[7] = single 100‐mg dose; cited from earlier work
[8] = weakly basic drug; cited from earlier work
human blood = conditions: parenteral formulation, in vitro; cited from earlier work
[9] = parenteral formulation, rabbit; cited from earlier work
[10] = cited from earlier work; remark: listed apart in the source
[11] = cited from earlier work; remark: listed apart in the source
[12] = in vitro data and data from the ADME study; cited from earlier work
[13] = 100 mg oral tablet, single dose, fasted
[14] = human, plasma, iv, 50 mg, arithmetic mean ± SD, 50 mg IV, single dose, fasted
[15] = human, plasma, iv, 50 mg, geometric mean (geometric CV, %), 50 mg IV, single dose, fasted
[16] = human, plasma, po, 100 mg, arithmetic mean ± SD, 100 mg oral tablet, single dose, fasted

CN1CC[C@@H](NC(=O)Nc2ccc(C#N)cc2)C[C@@H]1c1nc2ccccc2[nH]1 [Glasdegib]
AUC0‐last(dn), dose normalized geometric mean from the statistical model ([1]; 50 mg IV): 96.98 ng·h/mL/mg | AUC0‐∞(dn), dose normalized geometric mean from the statistical model ([1]; 50 mg IV): 98.90 ng·h/mL/mg | Intersubject variability in CL, %CV of the geometric mean ([1]; 50 mg IV): 38% | t½, arithmetic mean ± SD ([1]; 50 mg IV, single dose, fasted): 13.78 ± 2.97 h | AUC0‐last(dn), dose normalized geometric mean from the statistical model ([1]; 100 mg oral tablet): 74.88 ng·h/mL/mg | AUC0‐∞(dn), dose normalized geometric mean from the statistical model ([1]; 100 mg oral tablet): 76.28 ng·h/mL/mg | Intersubject variability in CL/F, %CV of the geometric mean ([1]; 100 mg oral tablet): 38% | CL/F, arithmetic mean ± SD [1, 13]: 13.87 ± 4.51 L/h | CL/F, geometric mean (geometric CV, %) [1, 13]: 13.10 (38) L/h | t½, arithmetic mean ± SD [1, 13]: 14.26 ± 2.45 h | CL/F, arithmetic mean ± SD ([1]; 100 mg oral tablet, single dose, fasted, listed as glasdegib): 13.87 L/h | Tmax ([1]; human, plasma, iv, 50 mg): 1.27 h | AUC ([1]; human, plasma, iv, 50 mg, AUC0‐last, arithmetic mean ± SD, 50 mg IV, single dose, fasted): 5.12 ± 2.16 µg·h/mL | AUC ([1]; human, plasma, iv, 50 mg, AUC0‐last, geometric mean (geometric CV, %), 50 mg IV, single dose, fasted): 4.78 µg·h/mL | AUC ([1]; human, plasma, iv, 50 mg, AUC0‐∞, arithmetic mean ± SD, 50 mg IV, single dose, fasted): 5.22 ± 2.21 µg·h/mL | AUC ([1]; human, plasma, iv, 50 mg, AUC0‐∞, geometric mean (geometric CV, %), 50 mg IV, single dose, fasted): 4.88 µg·h/mL | clearance [1, 14]: 181 mL/min | clearance [1, 15]: 171 mL/min | Cmax [1, 14]: 0.687 ± 0.197 µg/mL | Cmax [1, 15]: 0.665 µg/mL | half-life [1, 14]: 13.8 h | bioavailability ([1]; human, plasma, oral, Absolute oral bioavailability, arithmetic mean ± SD, arithmetic mean ratios, without logarithmic transformation, of AUC0‐∞(dn) oral to IV): 78.5 ± 12.8% | Tmax ([1]; human, plasma, po, 100 mg): 1.52 h | AUC ([1]; human, plasma, po, 100 mg, AUC0‐last, arithmetic mean ± SD, 100 mg oral tablet, single dose, fasted): 7.99 ± 3.31 µg·h/mL | AUC ([1]; human, plasma, po, 100 mg, AUC0‐last, geometric mean (geometric CV, %), 100 mg oral tablet, single dose, fasted): 7.49 µg·h/mL | AUC ([1]; human, plasma, po, 100 mg, AUC0‐∞, arithmetic mean ± SD, 100 mg oral tablet, single dose, fasted): 8.16 ± 3.44 µg·h/mL | AUC ([1]; human, plasma, po, 100 mg, AUC0‐∞, geometric mean (geometric CV, %), 100 mg oral tablet, single dose, fasted): 7.63 µg·h/mL | Cmax [1, 16]: 0.684 ± 0.155 µg/mL | Cmax ([1]; human, plasma, po, 100 mg, geometric mean (geometric CV, %), 100 mg oral tablet, single dose, fasted): 0.668 µg/mL | half-life [1, 16]: 14.3 h | AEs reported ([2]; following 50 mg IV administration): No AEs were reported | Number of AEs reported ([2]; following 100 mg oral tablet, 1 mild and 1 moderate, in 2 subjects): 2 | Tolerability ([2]; single 100‐mg oral and 50‐mg IV doses, healthy subjects): generally safe and well tolerated | Peak ALT elevation, subject with moderate AE ([2]; treatment period 1 day 10, after oral 100 mg): 3 × upper limit of normal | dose excreted (Human mass balance): ≥ 49% | Hepatic extraction [3]: < 0.3 | Maximum tolerated dose as a single agent [4]: 400 mg | Maximum tolerated dose ([5]; QD, patients with advanced solid tumor): 320 mg | Tolerability ([5]; single dose of 320 mg, patients with advanced tumors): well tolerated | Metabolizing enzyme [6]: primarily metabolized by cytochrome P450 (CYP) 3A4/5 | Effect of proton‐pump inhibitors on glasdegib PK [7]: do not have a clinically relevant effect | Solubility, pH dependence [8]: decreasing solubility as pH increases | Hemolysis in human blood (human blood): did not suggest that glasdegib was the cause of hemolysis in human blood | Local vascular tissue irritation [9]: did not suggest that glasdegib was the cause of hemolysis in human blood and/or local vascular tissue irritation | Administered parent dose recovered in the feces [10]: 19.5% | Contribution of the glucuronidation pathway via UGT1A9 to elimination [10]: only minor | Major route of elimination [10]: primarily through CYP3A4 oxidation | Mean plasma renal clearance [10]: 1.97 L/h | Impact of disintegration and dissolution on absorption kinetics ([11]; oral solution compared to instant‐release tablet): do not appear to impact the absorption kinetics | Geometric mean Cmax ([11]; single 100‐mg oral dose, 100‐mg maleate immediate release tablet, healthy subjects): 0.7753 µg/mL | Plasma to whole blood partitioning [12]: < 1

[^14C]glasdegib
Mean recovery of radioactivity in urine (as parent and metabolites) ([10]; single oral dose of 100‐mg/100‐µCi, 6 healthy volunteers): 49%
